Data set [1] deals with P388. The data set is described as follows: Antitumor activity against mouse P388 cells allografted in CD2F1 mouse assessed as increase in mouse survival at 40 mg/kg, ip of total 9 doses starting 24 hrs post tumor inoculation measured on day 5 of inoculation relative to control. Type of data set: functional. The conditions noted are these: route intraperitoneal. In a few lines:
(§1)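 Male CD2F1 mice inoculated ip with 6×10^6 P388 leukemia cells. Dosing was ip as a suspension in distilled water–Tween 80, nine daily doses starting 24 h after inoculation. Activity was read as median survival time of treated vs control mice (% T/C); % T/C ≥ 120 was considered significant. Groups were 6 mice.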

Data set [2] relates to Mus musculus. The data set is described as follows: Toxicity in mouse P388 cells allografted CD2F1 mouse assessed as body weight loss at 5 mg/kg, ip of total 9 doses starting 24 hrs post tumor inoculation measured on day 5 of inoculation relative to control. As to conditions: in vivo. The data set is classed as organism-based. Set-up: dose 5 mg/kg, route intraperitoneal. In a few lines:
(§2)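 Male CD2F1 mice inoculated ip with 6×10^6 P388 leukemia cells. Compounds given ip as distilled water–Tween 80 suspension, nine daily doses starting 24 h after inoculation; six mice per dose group. Treated-minus-control body-weight change (T − C) and toxicity-day survivors recorded on day 5 (4 days after first dose).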

Data set [3] concerns P388. The data set is described as follows: Antitumor activity against mouse P388 cells allografted in CD2F1 mouse assessed as increase in mouse survival at 10 mg/kg, ip of total 9 doses starting 24 hrs post tumor inoculation measured on day 5 of inoculation relative to control. Type of data set: functional. As to conditions: route intraperitoneal. The gist of the method:
as §1

Data set [4] has as its system P388. Put plainly: Antitumor activity against mouse P388 cells allografted in CD2F1 mouse assessed as increase in mouse survival at 5 mg/kg, ip of total 9 doses starting 24 hrs post tumor inoculation measured on day 5 of inoculation relative to control. The data set is classed as functional. The conditions noted are these: route intraperitoneal. The gist of the method: as §1

Data set [5] deals with Mus musculus. The data set is described as follows: Toxicity in mouse P388 cells allografted CD2F1 mouse assessed as mouse survival at 10 mg/kg, ip of total 9 doses starting 24 hrs post tumor inoculation measured on day 5 of inoculation relative to control. Set-up: dose 10 mg/kg, route intraperitoneal. The conditions noted are these: in vivo. Type of data set: organism-based. In a few lines: (§3)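 Male CD2F1 mice bearing ip P388 leukemia (6×10^6 cells) were dosed ip with nine daily doses in distilled water–Tween 80 suspension, starting 24 h after inoculation. Survivors per group of 6 were counted on day 5, i.e. 4 days after the first dose. Body-weight change of treated minus control mice was also recorded.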

In data set [6] the test system is Mus musculus. The data set is described as follows: Toxicity in mouse P388 cells allografted CD2F1 mouse assessed as body weight loss at 10 mg/kg, ip of total 9 doses starting 24 hrs post tumor inoculation measured on day 5 of inoculation relative to control. The conditions noted are these: in vivo. The data set is classed as organism-based. Set-up: dose 10 mg/kg, route intraperitoneal. In a few lines: as §2

Data set [7] deals with Mus musculus. Put plainly: Toxicity in mouse P388 cells allografted CD2F1 mouse assessed as body weight loss at 40 mg/kg, ip of total 9 doses starting 24 hrs post tumor inoculation measured on day 5 of inoculation relative to control. Type of data set: organism-based. Set-up: dose 40 mg/kg, route intraperitoneal. The conditions noted are these: in vivo. In a few lines:
as §2

Data set [8] has as its system Mus musculus. The data set is described as follows: Toxicity in mouse P388 cells allografted CD2F1 mouse assessed as body weight loss at 20 mg/kg, ip of total 9 doses starting 24 hrs post tumor inoculation measured on day 5 of inoculation relative to control. Set-up: dose 20 mg/kg, route intraperitoneal. As to conditions: in vivo. Type of data set: organism-based. The gist of the method:
as §2

For data set [9], the system named is Mus musculus. Put plainly: Toxicity in mouse P388 cells allografted CD2F1 mouse assessed as mouse survival at 20 mg/kg, ip of total 9 doses starting 24 hrs post tumor inoculation measured on day 5 of inoculation relative to control. The data set is classed as organism-based. Set-up: dose 20 mg/kg, route intraperitoneal. The conditions noted are these: in vivo. In a few lines: as §3

In data set [10] the test system is P388. Put plainly: Antitumor activity against mouse P388 cells allografted in CD2F1 mouse assessed as increase in mouse survival at 20 mg/kg, ip of total 9 doses starting 24 hrs post tumor inoculation measured on day 5 of inoculation relative to control. The data set is classed as functional. The conditions noted are these: route intraperitoneal. The gist of the method:
as §1

Data set [11] relates to Mus musculus. The data set is described as follows: Toxicity in mouse P388 cells allografted CD2F1 mouse assessed as mouse survival at 5 mg/kg, ip of total 9 doses starting 24 hrs post tumor inoculation measured on day 5 of inoculation relative to control. The data set is classed as organism-based. Set-up: dose 5 mg/kg, route intraperitoneal. The conditions noted are these: in vivo. The gist of the method:
as §3

SMILES strings stand for the structures.

The term T/C denotes the ratio of treated to control.

For `CNC(=O)OCc1c(COC(=O)NC)c(-c2ccc(Br)cc2)n(C)c1C`, the T/C is given as under 75% in the data set with P388 [1], 146% with P388 [3], 144% with P388 [4] and 155% in the data set on P388 [10]. Besides, the Activity in the data set on Mus musculus [2] is 1.8 g; in the data set on Mus musculus [5], “Non-toxic”; in the data set on Mus musculus [6], 2.8 g; in the data set on Mus musculus [7], 5 g; in the data set on Mus musculus [8], 2.8 g; in the data set with Mus musculus [9], “Non-toxic”. The Activity result in the data set on Mus musculus [11] is given as “Non-toxic”.
